Source: ChEMBL document CHEMBL1122838, “GABA agonists. Resolution, absolute stereochemistry, and enantioselectivity of (S)-(+)- and (R)-(-)-dihydromuscimol” (J Med Chem, 1985)
The source made the active and inactive calls. The rule behind the calls is not given here.

Tests used:
[1] = molecular target: GABA-A receptor; anion channel; assay: In vitro inhibition of [3H]P4S binding to Gamma-aminobutyric acid receptor of rat brain synaptic membranes; assay type: cell membranes, Membrane
[2] = molecular target: GABA-A receptor; anion channel; assay: In vitro inhibition of [3H]THIP binding to Gamma-aminobutyric acid receptor in rat brain synaptic membranes; assay type: cell membranes, Membrane
In short: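 Radioligand 0.005 μM [3H]THIP; rat cortical synaptic membranes (0.8–1.2 mg protein) in 0.05 M Tris-citrate pH 7.1, triplicate, 15 min at 4 °C, analogue up to 100 μM. IC50 derived from displacement; three experiments averaged per concentration.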

[3] = molecular target: Gamma-aminobutyric acid receptor subunit gamma-1 (Rattus norvegicus, UniProt P23574); assay: In vitro inhibition of [3H]GABA binding to Gamma-aminobutyric acid receptor of rat brain synaptic membranes; assay type: cell membranes, Membrane
[4] = molecular target: GABA-A receptor; anion channel; assay: In vitro inhibition of [3H]GABA binding to rat brain synaptic membranes; assay type: cell membranes, Membrane
In short: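 Rat cerebral cortex synaptic membranes (0.8–1.2 mg protein) incubated in triplicate 15 min at 4 °C in 0.05 M Tris-citrate pH 7.1 with 0.005 μM [3H]GABA and analogue (up to 100 μM). Displacement used to derive IC50; each concentration mean of three experiments.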

GABA transporter [5] = molecular target: T1, GABA transporter (Rattus norvegicus, UniProt P31647+P23978+P31646+P48056); assay type: functional, cell membranes, Brain, Membrane
Felis catus [6] = assay: BMC-sensitive inhibitory effect on cat spinal neurons relative to that of GABA was expressed in vivo as relative potency; Greater activity; assay type: functional, organism-based
GABA transporter [7] = molecular target: T1, GABA transporter; assay: In vitro inhibition of GABA uptake in rat brain synaptosomes
Felis catus [8] = assay: In vivo BMC-sensitive inhibitory effect on cat spinal neurons relative to that of GABA; Equal activity; assay type: functional, organism-based
Felis catus [9] = assay: BMC-sensitive inhibitory effect on cat spinal neurons relative to that of GABA was expressed in vivo as relative potency; Less activity; assay type: functional, organism-based

Sequence of Gamma-aminobutyric acid receptor subunit gamma-1 (P23574 whole entry): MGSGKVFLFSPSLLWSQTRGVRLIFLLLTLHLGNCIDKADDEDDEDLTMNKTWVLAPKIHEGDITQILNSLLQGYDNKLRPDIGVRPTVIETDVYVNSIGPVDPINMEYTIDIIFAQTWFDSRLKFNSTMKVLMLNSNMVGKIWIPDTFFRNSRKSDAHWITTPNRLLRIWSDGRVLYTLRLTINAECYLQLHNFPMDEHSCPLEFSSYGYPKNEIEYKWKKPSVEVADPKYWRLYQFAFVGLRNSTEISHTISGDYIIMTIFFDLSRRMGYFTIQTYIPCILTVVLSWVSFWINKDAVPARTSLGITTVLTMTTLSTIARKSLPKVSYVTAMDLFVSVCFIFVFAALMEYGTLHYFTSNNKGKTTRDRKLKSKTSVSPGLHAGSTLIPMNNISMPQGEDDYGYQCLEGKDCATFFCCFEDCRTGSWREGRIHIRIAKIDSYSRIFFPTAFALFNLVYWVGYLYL

SMILES: NC[C@H]1CC(O)=NO1
- IC50 [1]: 540 nM
- IC50 [2]: 140 nM
- IC50 [3]: 250 nM

SMILES: NCC1CC(=O)NO1 (racemic)
- IC50 [4]: 8 nM
- IC50 [1]: 18 nM
- IC50 [2]: 5 nM
- IC50 (GABA transporter [5]): 130000 nM
- Relative potency (Felis catus [6]): Active

SMILES: NC[C@@H]1CC(=O)NO1
- IC50 [1]: 8 nM
- IC50 [2]: 3 nM
- IC50 (GABA transporter [5]): > 500000 nM
- IC50 [3]: 4 nM
- Relative potency (Felis catus [6]): Active

SMILES: NC[C@H]1CC(=O)NO1
- IC50 (GABA transporter [7]): 70000 nM
- Relative potency (Felis catus [8]): Active

SMILES: NC[C@H](O)CC(=O)O
- IC50 (GABA transporter [7]): 67000 nM
- Relative potency (Felis catus [9]): Partially active
- IC50 [4]: 1000 nM
- IC50 [1]: 1900 nM
- IC50 [2]: 300 nM

SMILES: NC[C@@H](O)CC(=O)O
- Relative potency (Felis catus [9]): Partially active
- IC50 [1]: 900 nM
- IC50 [2]: 200 nM
- IC50 (GABA transporter [5]): 29000 nM
- IC50 [3]: 400 nM

SMILES: NCc1cc(O)no1 [MUSCIMOL]
- IC50 (GABA transporter [5]): 320000 nM
- Relative potency (Felis catus [6]): Active

SMILES: NCc1cc(=O)[nH]o1 [MUSCIMOL]
- IC50 [1]: 6 nM
- IC50 [2]: 5 nM
- IC50 [3]: 6 nM
